In series [1] the target is Ubiquitin carboxyl-terminal hydrolase 7 (Homo sapiens) (UniProt Q93009). The series is described as follows: Inhibition of USP7 in HEK293T cell lysates assessed as ratio of HA-Ub-VS modified USP7 to total USP7 at 100 uM using HA-Ub vinyl-sulfone as substrate preincubated for 19 to 60 mins followed by substrate addition and measured after 19 to 25 mins by Western blot analysis (reference value: 0.5). Type of series: subcellular. The following applies: Lysate. The method, boiled down: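 HEK 293T lysate incubated with compound, then treated with HA-Ub-VS. Samples were run on SDS-PAGE and blotted with anti-USP7, and the probe-modified USP7 band was distinguished from unmodified USP7.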
Sequence of Ubiquitin carboxyl-terminal hydrolase 7 (Homo sapiens) (Q93009 whole entry, looked up): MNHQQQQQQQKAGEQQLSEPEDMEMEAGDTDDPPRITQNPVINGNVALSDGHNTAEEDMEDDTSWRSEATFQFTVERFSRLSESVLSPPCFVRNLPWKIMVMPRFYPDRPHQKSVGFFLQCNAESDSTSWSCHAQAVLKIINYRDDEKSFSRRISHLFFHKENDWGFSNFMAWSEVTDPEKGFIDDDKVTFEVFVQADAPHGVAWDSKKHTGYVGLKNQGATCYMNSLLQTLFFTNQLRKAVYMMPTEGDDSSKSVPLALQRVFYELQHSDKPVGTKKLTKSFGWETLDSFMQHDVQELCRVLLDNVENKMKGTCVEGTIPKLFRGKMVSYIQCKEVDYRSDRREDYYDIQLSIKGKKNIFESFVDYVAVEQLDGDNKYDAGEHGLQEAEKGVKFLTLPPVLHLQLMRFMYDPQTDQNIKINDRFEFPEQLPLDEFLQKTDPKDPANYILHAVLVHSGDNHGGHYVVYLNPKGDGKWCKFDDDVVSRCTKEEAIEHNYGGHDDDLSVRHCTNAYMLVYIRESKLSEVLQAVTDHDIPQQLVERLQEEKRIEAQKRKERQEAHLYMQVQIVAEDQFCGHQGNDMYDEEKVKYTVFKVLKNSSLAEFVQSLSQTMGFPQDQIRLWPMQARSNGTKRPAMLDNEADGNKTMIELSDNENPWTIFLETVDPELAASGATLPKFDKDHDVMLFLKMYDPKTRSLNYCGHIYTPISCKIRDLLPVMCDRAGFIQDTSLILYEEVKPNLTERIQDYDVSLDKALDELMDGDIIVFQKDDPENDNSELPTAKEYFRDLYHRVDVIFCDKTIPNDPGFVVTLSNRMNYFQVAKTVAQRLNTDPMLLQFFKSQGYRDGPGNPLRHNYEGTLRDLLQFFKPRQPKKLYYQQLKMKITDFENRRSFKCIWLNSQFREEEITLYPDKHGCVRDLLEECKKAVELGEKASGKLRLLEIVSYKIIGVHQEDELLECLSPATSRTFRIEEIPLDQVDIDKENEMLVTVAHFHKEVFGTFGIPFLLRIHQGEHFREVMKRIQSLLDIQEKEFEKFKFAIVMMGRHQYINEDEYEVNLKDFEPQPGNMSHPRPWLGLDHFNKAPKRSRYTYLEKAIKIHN

The nature of series [2]: Inhibition of deubiquitinase in HEK293T cells expressing N-terminal HA-tagged ubiquitin assessed as stabilization of HMW-Ub proteins after 2 hrs by Western blot analysis. Format: cell-based, Homo sapiens. A general note: In western blotting, separated proteins are transferred to a membrane and probed.
For series [3], the target named is 26S proteasome (Homo sapiens) (UniProt Q99460+P49721+P20618+P28074+P28062+P28065+P28072+O00487+P25786+P25787+P25788+P25789+P28066+P60900+O14818+Q8TAA3+P40306+A5LHX3+P49720+P28070+Q99436+Q16186+P35998+P62191+P43686+P62333+P17980+P62195+Q13200+O43242+O00232+O00231+Q15008+P51665+Q9UNM6+P55036+P48556+P60896). The series is described as follows: Inhibition of 26S proteasome in HEK293T cells expressing GFP-fused Ub G76V mutant assessed as increase in GFP fluorescence. Type of series: cell-based. The method in brief: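 HEK 293T cells expressing G76V Ub-GFP, a fusion uncleavable by DUBs that reports ubiquitin-proteasome flux, treated with compound. GFP fluorescence was the read-out, with bortezomib as proteasome-inhibitor reference.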

Series [4] concerns the target T1, Ubiquitin carboxyl-terminal hydrolase 8 (Homo sapiens) (UniProt P40818).
T1 sequence (whole entry): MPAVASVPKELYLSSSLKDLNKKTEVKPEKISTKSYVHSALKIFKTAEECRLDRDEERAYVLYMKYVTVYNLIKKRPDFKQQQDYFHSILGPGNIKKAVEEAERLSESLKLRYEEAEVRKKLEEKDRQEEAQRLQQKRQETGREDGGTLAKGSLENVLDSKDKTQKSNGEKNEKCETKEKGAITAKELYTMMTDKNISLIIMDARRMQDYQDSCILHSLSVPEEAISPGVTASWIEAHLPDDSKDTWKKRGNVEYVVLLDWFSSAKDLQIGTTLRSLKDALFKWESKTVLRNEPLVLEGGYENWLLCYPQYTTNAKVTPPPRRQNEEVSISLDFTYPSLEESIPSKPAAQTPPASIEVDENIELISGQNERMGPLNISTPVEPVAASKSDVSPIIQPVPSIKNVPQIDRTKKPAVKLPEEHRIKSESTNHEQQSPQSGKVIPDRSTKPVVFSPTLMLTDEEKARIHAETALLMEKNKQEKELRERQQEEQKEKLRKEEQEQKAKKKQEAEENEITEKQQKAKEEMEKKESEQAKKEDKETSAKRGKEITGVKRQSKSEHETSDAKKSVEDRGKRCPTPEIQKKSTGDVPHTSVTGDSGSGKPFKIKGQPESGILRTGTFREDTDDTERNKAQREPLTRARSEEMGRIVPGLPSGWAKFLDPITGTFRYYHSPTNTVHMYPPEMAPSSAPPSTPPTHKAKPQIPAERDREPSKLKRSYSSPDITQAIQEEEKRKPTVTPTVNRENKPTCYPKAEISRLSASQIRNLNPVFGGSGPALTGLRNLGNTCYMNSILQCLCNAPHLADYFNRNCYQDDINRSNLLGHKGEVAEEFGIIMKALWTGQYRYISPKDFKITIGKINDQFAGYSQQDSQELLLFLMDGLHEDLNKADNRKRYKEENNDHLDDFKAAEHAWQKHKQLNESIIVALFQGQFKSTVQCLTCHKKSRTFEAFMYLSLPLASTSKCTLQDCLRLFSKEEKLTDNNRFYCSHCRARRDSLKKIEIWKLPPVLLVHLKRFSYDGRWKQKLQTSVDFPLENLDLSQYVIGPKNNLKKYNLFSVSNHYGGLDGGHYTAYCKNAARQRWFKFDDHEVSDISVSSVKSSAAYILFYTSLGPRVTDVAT
The series is described as follows: Inhibition of USP8 in HEK293T cell lysates assessed as enzyme recovery at 250 uM using HA-tagged vinyl-sulfone as substrate preincubated for 40 mins followed by 10-fold dilution and subsequent substrate addition measured up to 2 hrs by Western blot analysis. Format: subcellular. The following applies: Lysate.

The next series addresses T2, Papain (Carica papaya) (UniProt P00784).
T2 sequence (whole entry): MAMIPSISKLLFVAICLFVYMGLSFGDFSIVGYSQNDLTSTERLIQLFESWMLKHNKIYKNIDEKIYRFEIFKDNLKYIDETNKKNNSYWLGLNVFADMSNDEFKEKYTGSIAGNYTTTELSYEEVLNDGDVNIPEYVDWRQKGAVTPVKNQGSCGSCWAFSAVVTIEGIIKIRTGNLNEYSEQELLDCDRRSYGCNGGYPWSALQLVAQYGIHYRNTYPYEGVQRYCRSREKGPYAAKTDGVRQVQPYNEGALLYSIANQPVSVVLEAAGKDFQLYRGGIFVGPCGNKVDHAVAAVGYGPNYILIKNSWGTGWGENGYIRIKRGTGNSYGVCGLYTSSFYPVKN
The series is described as follows: Inhibition of papaya papain at 100 uM using Z-Arg-AMC as substrate preincubated for 30 mins followed by substrate addition by fluorescence assay. The method in brief: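 Enzyme (papain or ficin) preincubated 30 min with inhibitor at 100 μM, then Z-Arg-AMC substrate added at 300 μM; AMC release followed.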

A further series deals with Trypsin (Homo sapiens, UniProt P07477+P07478+P35030). The series is described as follows: Substrate activity at trypsin (unknown origin) by Michaelis-Menten plot analysis. Format: ADME, protein assay. The method in brief:
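Diarylcarbonate hydrolysis by chymotrypsin or trypsin measured across substrate concentrations; velocity versus substrate concentration fit for Km and kcat.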

For series [5], the target named is T3, Ubiquitin carboxyl-terminal hydrolase isozyme L3 (Homo sapiens) (UniProt P15374).
T3 sequence (whole entry): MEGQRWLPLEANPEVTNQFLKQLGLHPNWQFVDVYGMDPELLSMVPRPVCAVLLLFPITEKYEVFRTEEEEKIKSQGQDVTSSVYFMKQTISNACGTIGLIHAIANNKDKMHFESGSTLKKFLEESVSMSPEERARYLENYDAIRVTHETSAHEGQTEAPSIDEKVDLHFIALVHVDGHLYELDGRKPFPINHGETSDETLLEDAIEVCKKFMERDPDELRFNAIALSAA
The series is described as follows: Inhibition of UCHL3 in HEK293T cell lysates assessed as enzyme recovery at 250 uM using HA-tagged vinyl-sulfone as substrate […] followed by 10-fold dilution and subsequent substrate addition measured within 15 mins by Western blot analysis. Type of series: subcellular. The following applies: Lysate.

Series [6] has as its target Ubiquitin carboxyl-terminal hydrolase 9X (Homo sapiens) (UniProt Q93008). The series is described as follows: Inhibition of USP9x in HEK293T cell lysates at 25 uM using HA-tagged vinyl-sulfone as substrate measured after 2 to 30 mins by Western blot analysis. Format: subcellular. The following applies: Lysate. The method in brief:
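HEK 293T lysate (1.5 mg/ml) given compound (25 μM) or DMSO at the same time as HA-Ub-VS (1.5 μM). Aliquots withdrawn over time were run on SDS-PAGE and immunoblotted for HA.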

Calls of active or inactive are those of the source. No cut-off for these calls is given here.

Results on one compound are retold here after ChEMBL document CHEMBL4371052, “Diarylcarbonates are a new class of deubiquitinating enzyme inhibitor” (Bioorg Med Chem Lett, 2019).

For orientation: EC50 means the concentration that produces a half-maximal response. Broadly, the Km is the substrate concentration at which the rate is half of its maximum.

Sequence of Ubiquitin carboxyl-terminal hydrolase 9X (Homo sapiens) (Q93008 whole entry): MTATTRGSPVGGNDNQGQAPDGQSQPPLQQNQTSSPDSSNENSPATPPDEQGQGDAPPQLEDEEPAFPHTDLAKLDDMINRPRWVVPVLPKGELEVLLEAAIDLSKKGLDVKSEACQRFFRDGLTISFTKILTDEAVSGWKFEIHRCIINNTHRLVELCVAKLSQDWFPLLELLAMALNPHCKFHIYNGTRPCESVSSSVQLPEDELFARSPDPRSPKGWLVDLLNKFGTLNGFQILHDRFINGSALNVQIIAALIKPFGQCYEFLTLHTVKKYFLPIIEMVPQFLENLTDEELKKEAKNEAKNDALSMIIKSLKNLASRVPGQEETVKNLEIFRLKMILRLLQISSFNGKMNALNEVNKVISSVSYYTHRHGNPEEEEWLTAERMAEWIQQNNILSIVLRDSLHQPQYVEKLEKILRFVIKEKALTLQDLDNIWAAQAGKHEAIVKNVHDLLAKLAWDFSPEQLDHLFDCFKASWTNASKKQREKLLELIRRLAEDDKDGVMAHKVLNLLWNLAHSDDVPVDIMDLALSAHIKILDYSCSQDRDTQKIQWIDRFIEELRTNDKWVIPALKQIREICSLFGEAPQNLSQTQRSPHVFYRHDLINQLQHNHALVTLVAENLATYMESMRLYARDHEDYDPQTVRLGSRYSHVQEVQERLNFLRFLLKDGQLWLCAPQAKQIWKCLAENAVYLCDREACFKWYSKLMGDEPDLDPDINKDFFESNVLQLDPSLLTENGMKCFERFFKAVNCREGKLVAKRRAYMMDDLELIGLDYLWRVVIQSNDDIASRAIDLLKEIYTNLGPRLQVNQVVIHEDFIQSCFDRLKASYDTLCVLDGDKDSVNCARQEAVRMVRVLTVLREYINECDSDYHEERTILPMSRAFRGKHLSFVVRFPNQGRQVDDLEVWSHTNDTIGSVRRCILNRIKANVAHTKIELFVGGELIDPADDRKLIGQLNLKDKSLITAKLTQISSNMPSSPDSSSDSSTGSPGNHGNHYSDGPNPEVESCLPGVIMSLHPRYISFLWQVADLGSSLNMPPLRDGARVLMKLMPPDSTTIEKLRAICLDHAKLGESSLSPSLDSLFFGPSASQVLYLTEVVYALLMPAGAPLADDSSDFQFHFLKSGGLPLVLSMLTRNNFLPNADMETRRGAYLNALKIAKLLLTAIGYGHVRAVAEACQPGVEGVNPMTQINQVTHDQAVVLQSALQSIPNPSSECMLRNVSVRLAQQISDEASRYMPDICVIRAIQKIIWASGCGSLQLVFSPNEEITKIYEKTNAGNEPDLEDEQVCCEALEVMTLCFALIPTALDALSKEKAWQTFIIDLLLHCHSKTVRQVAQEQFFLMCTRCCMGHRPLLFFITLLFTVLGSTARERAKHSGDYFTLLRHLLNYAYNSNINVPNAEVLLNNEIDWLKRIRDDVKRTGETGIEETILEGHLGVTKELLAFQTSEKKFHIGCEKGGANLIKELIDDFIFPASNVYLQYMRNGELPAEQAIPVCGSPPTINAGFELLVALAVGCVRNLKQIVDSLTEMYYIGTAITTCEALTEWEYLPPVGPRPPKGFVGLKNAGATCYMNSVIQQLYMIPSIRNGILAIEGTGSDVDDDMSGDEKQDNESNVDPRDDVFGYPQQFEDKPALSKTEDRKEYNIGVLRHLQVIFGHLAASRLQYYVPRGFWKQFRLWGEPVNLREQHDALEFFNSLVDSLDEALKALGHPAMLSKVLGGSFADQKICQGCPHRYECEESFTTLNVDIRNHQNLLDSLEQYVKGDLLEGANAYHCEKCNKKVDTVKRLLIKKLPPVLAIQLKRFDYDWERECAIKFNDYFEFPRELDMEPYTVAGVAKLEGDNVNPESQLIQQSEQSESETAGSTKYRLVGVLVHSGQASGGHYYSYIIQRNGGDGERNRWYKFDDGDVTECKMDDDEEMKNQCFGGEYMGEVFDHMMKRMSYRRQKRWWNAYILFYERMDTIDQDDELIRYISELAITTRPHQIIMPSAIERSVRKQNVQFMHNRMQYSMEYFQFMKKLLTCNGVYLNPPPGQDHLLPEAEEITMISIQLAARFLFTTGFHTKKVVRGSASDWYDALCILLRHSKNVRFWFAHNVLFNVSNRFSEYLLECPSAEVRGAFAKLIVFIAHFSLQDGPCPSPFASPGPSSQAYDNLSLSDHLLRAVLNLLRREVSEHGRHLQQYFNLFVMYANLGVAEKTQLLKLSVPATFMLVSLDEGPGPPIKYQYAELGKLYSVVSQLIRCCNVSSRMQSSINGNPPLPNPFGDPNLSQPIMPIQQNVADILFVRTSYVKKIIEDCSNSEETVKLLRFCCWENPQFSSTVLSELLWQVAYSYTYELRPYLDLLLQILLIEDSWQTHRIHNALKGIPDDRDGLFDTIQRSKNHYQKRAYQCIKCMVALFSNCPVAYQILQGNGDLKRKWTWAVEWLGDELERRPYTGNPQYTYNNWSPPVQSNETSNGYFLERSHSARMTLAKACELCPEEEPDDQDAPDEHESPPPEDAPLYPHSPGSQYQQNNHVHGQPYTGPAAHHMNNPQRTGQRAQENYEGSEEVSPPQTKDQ

On to `NCc1ccc(OC(=O)Oc2ccc3ccccc3c2)cc1`, for which the Ratio in series [1] was determined as 0.3. In addition, the EC50 in series [2] worked out at 20 µM. Also, the inhibition entry (in series [3]; in series [4]; on Papain (Carica papaya); in series [6]) was “inactive” in each case. The Kcat on Trypsin turned out to be 0.02 s⁻¹. In addition, the Km at Trypsin (trypsin (isolated enzyme, unknown origin)) worked out at 1 µM. The inhibition result in series [5] is “Active”.
